Activity calls are given as the source filed them. The calls are words filed in the database; no cut-off is given here.

Data set [1] in a line: AUC (0 to infinity) in Sprague-Dawley rat at 5 mg/kg, iv by LC-MS/MS analysis. Also on record: dose 5 mg/kg, route intravenous, time infinity. The conditions noted are these: in vivo. The class given is ADME, organism-based. Put shortly: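 Single intravenous 5 mg/kg dose in 5% DMSO + 2% F68 + 93% saline to male Sprague–Dawley rats (n = 3). Orbital blood samples (100-200 μL) were taken at 12 points over 24 h (0.083 to 24 h). AUC0-∞ was derived from the plasma concentration–time curve and given as mean ± SD.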

Data set [2] has as its system SH-SY5Y. Put plainly: Protection against H2O2-induced oxidative stress in human SH-SY5Y cells assessed as reduction in reactive oxygen species level preincubated for 6 hrs followed by H2O2 addition and measured after 24 hrs by DHE dye based inverted microscopic analysis. The class given is functional, cell-based.
For data set [3], the system named is SH-SY5Y. The data set is described as follows: Cytotoxicity against non-stimulated human SH-SY5Y cells assessed as effect on LDH release measured after 6 hrs. The class given is cell-based.
For data set [4], the system named is SH-SY5Y. Put plainly: Protection against H2O2-induced mitochondrial dysfunction in human SH-SY5Y cells assessed as increase in mitochondrial membrane potential at 1 to 10 uM preincubated for 6 hrs followed by H2O2 addition and measured after 24 hrs by Rh123 staining based inverted microscopic analysis. The class given is functional, cell-based. Put shortly:
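ΔΨm examined by inverted fluorescence microscopy and flow cytometry after pretreatment (1, 10 μM) and 600 μM H₂O₂. Reported as % of control. Mean ± S.E.M., three independent experiments.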

Usually AUC(0-inf) stands for the area under the concentration-time curve extrapolated to infinity. In data set [1], `COC(=O)[C@H](Cc1ccccc1)NC(=O)/C=C/c1ccc(O)c(O)c1` [N-CAFFEOYL-PHENYLALANINE METHYL ESTER] had an AUC(0-inf) of 3270 ng·h/mL. In addition, the values for the Activity result in the data set with SH-SY5Y [2] and in the data set with SH-SY5Y [3] were “Dose-dependent effect” and “Non-Toxic”, respectively. In addition, in the data set with SH-SY5Y [4], the outcome was Active.

The values are drawn from ChEMBL document CHEMBL4308887, “Synthesis and biological evaluation of clovamide analogues with catechol functionality as potent Parkinson's disease agents in vitro and in vivo” (Bioorg Med Chem Lett, 2019).
